In publication PMC4893934 (European journal of medicinal chemistry, 2016):
Where “and” joins values, the source holds several entries; their conditions need not be identical. Equal values may be shown once.

Tests used:
[1] = system: mutant IDH1 activity (2-HG production) in IDH1-R132H-mutated astrocytoma cell line; format: cell-based; conditions: 50 µM, 8 h post-incubation, IDH1-mutated astrocytoma cells
In short: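 Isogenic anaplastic astrocytoma lines (WHO grade III-derived subclone with native IDH1-R132H; WT-IDH1 control) were seeded in duplicate at 30,000/well. At confluency, medium was replaced with test compound at 50 µM final (from 20 mM DMSO stock), n=2/experiment, under standard culture conditions. Supernatant was sampled at 4 and 8 h and stored at -80°C. D-2-HG was measured by LC-MS/MS. Controls were vehicle-treated mutant and WT cells.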

[2] = molecular target: IDH1-R132H (Homo sapiens, UniProt O75874, R132H); assay: Mutant IDH1 inhibition assay with purified enzyme; format: biochemical; conditions: for IC50: IC50 against the mutant IDH1, purified IDH1-R132H enzyme; for inhibition at 392 µM: read-out: maximal enzyme inhibition (inhibitory efficiency), purified IDH1-R132H enzyme, tested range 0.19 – 392 µM
[3] = molecular target: mutant IDH1-R132H enzyme; conditions: read-out: IC50 against the mutant IDH1-R132H enzyme; cited from earlier work
[4] = Tissue distribution studies; format: in vivo, BALB/C mice; conditions: for Biodistribution, Bladder / Biodistribution, Blood / Biodistribution, Bone / Biodistribution, Brain / Biodistribution, Heart / Biodistribution, Intestines / Biodistribution, Kidneys / Biodistribution, Liver / Biodistribution, Lungs / Biodistribution, Muscle / Biodistribution, Skin / Biodistribution, Spleen / Biodistribution, Stomach / Biodistribution, Thyroid: mean ± SD, n=5
[5] = system: IDH1-R132H mutant and WT-IDH1 astrocytoma cell lines; assay: Cell uptake studies of labeled inhibitors; format: cell-based; conditions: for cell uptake, % of the added activity: mutant IDH1 cell line
In short: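 IDH1-R132H and isogenic WT-IDH1 astrocytoma cells were plated about 24 h ahead at 20,000–30,000/well, then PBS-washed. Cells were incubated with radioiodinated test compound (~3.7 kBq/well) in culture medium at 37°C, 5% CO2, for 0.25–4 h. Co-incubation used unlabeled analog (0–100 µM) for 3 h, or 0.1%/1% versus 10% FBS. After ice-cold PBS washes and 5 min RT lysis, lysate, supernatant and washes were gamma-counted. Uptake is % incubation dose/well.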

[6] = 5 min after i.v. injection, listed as 125I-labeled 1

Chain of IDH1-R132H (O75874 whole entry R132H): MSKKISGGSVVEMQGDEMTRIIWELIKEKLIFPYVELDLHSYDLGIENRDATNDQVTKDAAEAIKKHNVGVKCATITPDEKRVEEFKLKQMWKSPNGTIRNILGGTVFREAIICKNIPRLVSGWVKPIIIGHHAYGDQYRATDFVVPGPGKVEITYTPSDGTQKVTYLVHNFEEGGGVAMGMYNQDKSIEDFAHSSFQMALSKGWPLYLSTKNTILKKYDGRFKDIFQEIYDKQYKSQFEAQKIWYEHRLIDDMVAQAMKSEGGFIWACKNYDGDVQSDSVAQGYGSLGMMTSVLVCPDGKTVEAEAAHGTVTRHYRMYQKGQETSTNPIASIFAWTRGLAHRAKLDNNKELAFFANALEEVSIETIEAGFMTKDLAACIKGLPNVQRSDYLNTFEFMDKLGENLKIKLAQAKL

Compound: CCCCc1ccc(NS(=O)(=O)c2ccc(C)c(C(=O)N3CCN(c4ccccc4I)CC3)c2)cc1 [Compound 1, N-(4-Butylphenyl)-3-(4-(2-iodophenyl)piperazine-1-carbonyl)-4-methylbenzenesulfonamide]
- decrease of 2-HG concentration in mutant IDH1 cell supernatants [1]: 43%
- IC50 ([2]; 0.19 – 392 µM): 1700 nM and ~2000 nM
- inhibition at 392 µM [2]: ~100%

Compound: CCCCc1ccc(NS(=O)(=O)c2ccc(C)c(C(=O)N3CCN(c4ccc(I)cc4)CC3)c2)cc1 [Compound 2, N-(4-Butylphenyl)-3-(4-(4-iodophenyl)piperazine-1-carbonyl)-4-methylbenzenesulfonamide]
- activity against mutant IDH1 (in words) ([2]; purified IDH1-R132H enzyme, 0.19 – 392 µM): did not show any significant activity

Compound: CCCCc1ccc(NS(=O)(=O)c2ccc(C)c(C(=O)N3CCN(c4ccccc4OCCF)CC3)c2)cc1 [Compound 4, N-(4-Butylphenyl)-3-(4-(2-(2-fluoroethoxy)phenyl)piperazine-1-carbonyl)-4-methylbenzenesulfonamide]
- decrease of 2-HG concentration in mutant IDH1 cell supernatants [1]: 50%
- IC50 ([2]; 0.19 – 392 µM): 2300 nM and ~2000 nM
- inhibition at 392 µM [2]: ~100%

Compound: CCCCc1ccc(NS(=O)(=O)c2ccc(C)c(C(=O)N3CCN(c4ccc(OCCF)cc4)CC3)c2)cc1 [Compound 5, N-(4-Butylphenyl)-3-(4-(4-(2-fluoroethoxy)phenyl)piperazine-1-carbonyl)-4-methylbenzenesulfonamide]
- IC50 ([2]; 0.19 – 392 µM): 1200 nM
- maximal enzyme inhibition (inhibitory efficiency) ([2]; purified IDH1-R132H enzyme, tested range 0.19 – 392 µM, 392 µM): 26.4%
- inhibition at 392 µM [2]: ~30%

Compound: COc1ccccc1N1CCN(C(=O)c2cc(S(=O)(=O)Nc3ccc(CCCF)cc3)ccc2C)CC1 [Compound 6, N-(4-(3-Fluoropropyl)phenyl)-3-(4-(2-methoxyphenyl)piperazine-1-carbonyl)-4-methylbenzenesulfonamide]
- IC50 ([2]; 0.19 – 392 µM): 2700 nM
- inhibition at 392 µM [2]: 99%

Compound: COc1ccccc1N1CCN(C(=O)c2cc(S(=O)(=O)Nc3ccc(CCCCF)cc3)ccc2C)CC1 [Compound 7, N-(4-(4-Fluorobutyl)phenyl)-3-(4-(2-methoxyphenyl)piperazine-1-carbonyl)-4-methylbenzenesulfonamide]
- IC50 ([2]; 0.19 – 392 µM): 2400 nM
- inhibition at 392 µM [2]: 81%

Compound: CCCCc1ccc(NS(=O)(=O)c2ccc(C)c(C(=O)N3CCN(c4ccccc4OC)CC3)c2)cc1 [Compound A, N-(4-butylphenyl)-3-(4-(2-methoxyphenyl)piperazine-1-carbonyl)-4-methylbenzenesulfonamide, reference compound]
- IC50 ([2]; 0.19 – 392 µM): 2200 nM
- inhibition at 392 µM [2]: ~100%
- IC50 [3]: < 1000 nM

Compound: CCCCc1ccc(NS(=O)(=O)c2ccc(C)c(C(=O)N3CCN(c4ccccc4[125I])CC3)c2)cc1 [[^125I]1, N-(4-Butylphenyl)-3-(4-(2-[^125I]iodophenyl)piperazine-1-carbonyl)-4-methylbenzenesulfonamide]
- uptake in the brain ([4]; 1 – 4 h after injection): ≤ 0.07 %ID/g
- Biodistribution, Bladder ([4]; 5 min after i.v. injection): 0.03 ± 0.01 %ID
- Biodistribution, Blood ([4]; 5 min after i.v. injection): about 12 %ID
- Biodistribution, Bone ([4]; 5 min after i.v. injection): 3.92 ± 1.45 %ID
- Biodistribution, Brain ([4]; 5 min after i.v. injection): 0.15 ± 0.05 %ID
- Biodistribution, Heart ([4]; 5 min after i.v. injection): 1.11 ± 0.39 %ID
- Biodistribution, Intestines ([4]; 5 min after i.v. injection): 6.37 ± 5.80 %ID
- Biodistribution, Kidneys ([4]; 5 min after i.v. injection): 3.50 ± 1.08 %ID
- Biodistribution, Liver ([4]; 5 min after i.v. injection): About 30 %ID
- Biodistribution, Lungs ([4]; 5 min after i.v. injection): 1.69 ± 0.83 %ID
- Biodistribution, Muscle ([4]; 5 min after i.v. injection): 13.79 ± 4.85 %ID
- Biodistribution, Skin ([4]; 5 min after i.v. injection): 3.31 ± 0.74 %ID
- Biodistribution, Spleen ([4]; 5 min after i.v. injection): 0.36 ± 0.12 %ID
- Biodistribution, Stomach ([4]; 5 min after i.v. injection): 0.40 ± 0.12 %ID
- Biodistribution, Thyroid ([4]; 5 min after i.v. injection): 0.32 ± 0.18 %ID
- Biodistribution, Blood [4, 6]: 11.83 ± 1.99 %ID
- Biodistribution, Liver [4, 6]: 29.43 ± 5.60 %ID
- activity concentration in the thyroid gland ([4]; 5 min after injection): 1.69 ± 0.93 %ID/g
- uptake in the brain ([4]; 5 min after injection): 0.39 ± 0.13 %ID
- Biodistribution, Bladder ([4]; 1 h after i.v. injection): 0.01 ± 0.01 %ID
- Biodistribution, Blood ([4]; 1 h after i.v. injection): 0.71 ± 0.27 %ID
- Biodistribution, Bone ([4]; 1 h after i.v. injection): 1.21 ± 0.14 %ID
- Biodistribution, Brain ([4]; 1 h after i.v. injection): 0.03 ± 0.01 %ID
- Biodistribution, Heart ([4]; 1 h after i.v. injection): 0.12 ± 0.02 %ID
- Biodistribution, Intestines ([4]; 1 h after i.v. injection): 38.13 ± 1.49 %ID
- Biodistribution, Kidneys ([4]; 1 h after i.v. injection): 0.88 ± 0.14 %ID
- Biodistribution, Liver ([4]; 1 h after i.v. injection): 13.30 ± 0.69 %ID
- Biodistribution, Lungs ([4]; 1 h after i.v. injection): 0.17 ± 0.02 %ID
- Biodistribution, Muscle ([4]; 1 h after i.v. injection): 8.21 ± 0.77 %ID
- Biodistribution, Skin ([4]; 1 h after i.v. injection): 2.90 ± 1.07 %ID
- Biodistribution, Spleen ([4]; 1 h after i.v. injection): 0.05 ± 0.01 %ID
- Biodistribution, Stomach ([4]; 1 h after i.v. injection): 0.65 ± 0.18 %ID
- Biodistribution, Thyroid ([4]; 1 h after i.v. injection): 0.04 ± 0.03 %ID
- maximum excreted into the urine ([4]; 1 h after injection): 2.84 % ID
- Biodistribution, Bladder ([4]; 2 h after i.v. injection): 0.02 ± 0.03 %ID
- Biodistribution, Blood ([4]; 2 h after i.v. injection): 0.29 ± 0.09 %ID
- Biodistribution, Bone ([4]; 2 h after i.v. injection): 0.60 ± 0.29 %ID
- Biodistribution, Brain ([4]; 2 h after i.v. injection): 0.02 ± 0.01 %ID
- Biodistribution, Heart ([4]; 2 h after i.v. injection): 0.04 ± 0.01 %ID
- Biodistribution, Intestines ([4]; 2 h after i.v. injection): 53.24 ± 7.84 %ID
- Biodistribution, Kidneys ([4]; 2 h after i.v. injection): 0.43 ± 0.15 %ID
- Biodistribution, Liver ([4]; 2 h after i.v. injection): 6.57 ± 1.77 %ID
- Biodistribution, Lungs ([4]; 2 h after i.v. injection): 0.07 ± 0.03 %ID
- Biodistribution, Muscle ([4]; 2 h after i.v. injection): 3.91 ± 0.87 %ID
- Biodistribution, Skin ([4]; 2 h after i.v. injection): 1.25 ± 0.53 %ID
- Biodistribution, Spleen ([4]; 2 h after i.v. injection): 0.03 ± 0.01 %ID
- Biodistribution, Stomach ([4]; 2 h after i.v. injection): 0.63 ± 0.82 %ID
- Biodistribution, Thyroid ([4]; 2 h after i.v. injection): 0.05 ± 0.05 %ID
- activity in the hepatobiliary system ([4]; 2 h after injection): approximately 60 % ID
- Biodistribution, Bladder ([4]; 4 h after i.v. injection): 0.01 ± 0.01 %ID
- Biodistribution, Blood ([4]; 4 h after i.v. injection): about 0.13 %ID
- Biodistribution, Bone ([4]; 4 h after i.v. injection): 0.22 ± 0.14 %ID
- Biodistribution, Brain ([4]; 4 h after i.v. injection): 0.01 ± 0.00 %ID
- Biodistribution, Heart ([4]; 4 h after i.v. injection): 0.01 ± 0.00 %ID
- Biodistribution, Intestines ([4]; 4 h after i.v. injection): 41.40 ± 6.02 %ID
- Biodistribution, Kidneys ([4]; 4 h after i.v. injection): 0.16 ± 0.03 %ID
- Biodistribution, Liver ([4]; 4 h after i.v. injection): 3.41 ± 0.62 %ID
- Biodistribution, Lungs ([4]; 4 h after i.v. injection): 0.03 ± 0.01 %ID
- Biodistribution, Muscle ([4]; 4 h after i.v. injection): 1.57 ± 0.34 %ID
- Biodistribution, Skin ([4]; 4 h after i.v. injection): 0.56 ± 0.09 %ID
- Biodistribution, Spleen ([4]; 4 h after i.v. injection): 0.01 ± 0.01 %ID
- Biodistribution, Stomach ([4]; 4 h after i.v. injection): 1.22 ± 2.12 %ID
- Biodistribution, Thyroid ([4]; 4 h after i.v. injection): 0.06 ± 0.03 %ID
- Biodistribution, Blood ([4]; 4 h after i.v. injection, listed as 125I-labeled 1): 0.13 ± 0.01 %ID
- activity concentration in the thyroid gland ([4]; 4 h after injection): 0.42 ± 0.16 %ID/g
- activity concentration in the vital organs except liver ([4]; 4 h after injection): < 0.2 % ID/g
- average uptake ratio mutant-IDH1 / WT-IDH1 cell lines ([5]; 2 h incubation): 1.66
- maximal increase in uptake versus no-carrier-added tracer ([5]; co-incubation with 10 µM unlabeled 1, 3 h): 53 fold
- cell uptake, % of the added activity ([5]; 15 min incubation): about 0.5%
- cell uptake, % of the added activity ([5]; 3 h incubation): 0.80 ± 0.04%
